Laboratory results published in ChEMBL document CHEMBL1123761, “Inhibition of the mammalian beta-lactamase renal dipeptidase (dehydropeptidase-I) by (Z)-2-(acylamino)-3-substituted-propenoic acids” (J Med Chem, 1987).
Non-standard residues stand in square brackets, D forms with d. Residues, ends and D or L forms follow the SMILES beside them. *: point of attachment. Isovaleryl = CC(C)CC(=O)*; Dhb = C/C=C(\N)C(=O)O; Butyryl = CCCC(=O)*

Biological target: T1, Dipeptidase 1 (Sus scrofa) (UniProt P22412)
T1 sequence (whole entry): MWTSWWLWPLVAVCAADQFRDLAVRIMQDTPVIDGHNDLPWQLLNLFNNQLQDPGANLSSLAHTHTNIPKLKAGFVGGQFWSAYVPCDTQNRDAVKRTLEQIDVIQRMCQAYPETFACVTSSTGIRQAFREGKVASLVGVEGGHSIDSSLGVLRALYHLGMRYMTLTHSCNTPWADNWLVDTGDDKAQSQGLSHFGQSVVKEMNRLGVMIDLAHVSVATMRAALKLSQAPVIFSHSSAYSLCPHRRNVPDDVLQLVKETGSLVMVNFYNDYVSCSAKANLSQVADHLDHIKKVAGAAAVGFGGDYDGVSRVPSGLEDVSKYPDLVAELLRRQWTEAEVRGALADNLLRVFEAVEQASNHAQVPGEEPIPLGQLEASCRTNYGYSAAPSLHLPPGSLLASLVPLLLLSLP
Test: Inhibitory activity against beta-lactamase renal dipeptidase at a concentration of 100 uM
Method in brief: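 Inhibitor was incubated with solubilized renal dipeptidase (50–75% ammonium sulfate fraction, 5 µg) in 50 mM MOPS pH 7.1 for 5 min at 37 °C. Glycyldehydrophenylalanine was then added to 50 µM. Rate was followed as the absorbance decrease at 275 nm over 10 min and compared with the uninhibited rate.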

Question: Which inhibition does the source give for `C/C=C(\NC(=O)CC1=CCCCC1)C(=O)O` here?
Answer: 50%

Question: For `C/C=C(\NC(=O)c1ccco1)C(=O)O`, which inhibition is on record?
Answer: 57%

Question: With `C/C=C(\NC(=O)CC1CC2CCC1C2)C(=O)O` (centres undefined) as the molecule, how does the inhibition read?
Answer: 54%

Question: How did the inhibition turn out when `C/C=C(\NC(=O)C(CCC)CCC)C(=O)O` was run?
Answer: 13%

Question: Which inhibition does the source give for `C[C@H](N)C(=O)N/C(=C\Cl)C(=O)O` here?
Answer: 6%

Question: With `C/C=C(\NC(=O)C12CC3CC(CC(C3)C1)C2)C(=O)O` as the molecule, how does the inhibition read?
Answer: 3%

Question: With `C/C=C(\NC(=O)Cc1ccccc1)C(=O)O` as the molecule, how does the inhibition read?
Answer: 21%

Question: Which inhibition does the source give for `CC(C)=C(NC(=O)c1ccccc1)C(=O)O` here?
Answer: 4%

Question: `O=C(O)/C(=C/Cl)NC(=O)c1ccccc1` was tested. Which inhibition did it give?
Answer: 36%

Question: Which inhibition does the source give for `C/C=C(\NC(=O)CCC1CCCCC1)C(=O)O` here?
Answer: 54%

Question: For `C/C=C(\NC(=O)CCc1ccccc1)C(=O)O`, which inhibition is on record?
Answer: 30%

Question: With `C/C=C(\NC(=O)CC12CC3CC(CC(C3)C1)C2)C(=O)O` as the molecule, how does the inhibition read?
Answer: 33%

Question: How did the inhibition turn out when `C/C=C(\NC(=O)CCCCCCCCC)C(=O)O` was run?
Answer: 58%

Question: For `C/C=C(\NC(=O)C1C(C=C(C)C)C1(C)C)C(=O)O` (centres undefined), which inhibition is on record?
Answer: 15%

Question: With `C/C=C(\NC(=O)c1ccc(Cl)cc1)C(=O)O` as the molecule, how does the inhibition read?
Answer: 7%

Question: For `C/C=C(\NC(=O)CCCCC)C(=O)O`, which inhibition is on record?
Answer: 54%

Question: With `C/C=C(\NC(=O)c1ccc(C)cc1)C(=O)O` as the molecule, how does the inhibition read?
Answer: 2.5%

Question: With `O=C(CO)N/C(=C\c1ccccc1)C(=O)O` as the molecule, how does the inhibition read?
Answer: 4%

Question: `C/C=C(\NC(=O)C1C(C(C)(C)C)C1(C)C)C(=O)O` (centres undefined) was tested. Which inhibition did it give?
Answer: 44%

Question: `C/C=C(\NC(=O)COc1ccccc1)C(=O)O` was tested. Which inhibition did it give?
Answer: 3%

Question: `C/C=C(\NC(=O)CCCCCCCCCCCCC)C(=O)O` was tested. Which inhibition did it give?
Answer: 45%

Question: `C=C(NC(=O)c1ccccc1)C(=O)O` was tested. Which inhibition did it give?
Answer: 9%

Question: How did the inhibition turn out when `C/C=C(\NC(=O)c1c(Cl)cccc1Cl)C(=O)O` was run?
Answer: 0%

Question: For `C/C=C(\NC(=O)CC)C(=O)O`, which inhibition is on record?
Answer: 43%

Question: With `C/C=C(\NC(=O)CCl)C(=O)O` as the molecule, how does the inhibition read?
Answer: 52%

Question: `C/C=C(\NC(=O)c1ccc2ccccc2c1)C(=O)O` was tested. Which inhibition did it give?
Answer: 3%

Question: Which inhibition does the source give for `C/C=C(\NC(=O)C(C)(C)C)C(=O)O` here?
Answer: 0%

Question: With `C/C=C(\NC(=O)CN)C(=O)O` (H-Gly-[Dhb]-OH) as the molecule, how does the inhibition read?
Answer: 6%

Question: For `C/C=C(\NC(=O)CNC(=O)CCC)C(=O)O` (Butyryl-Gly-[Dhb]-OH), which inhibition is on record?
Answer: 5%

Question: `C/C=C(\NC(=O)/C=C/C=C/C)C(=O)O` was tested. Which inhibition did it give?
Answer: 0%

Question: For `CO/C=C(\NC(=O)c1ccccc1)C(=O)O`, which inhibition is on record?
Answer: 23%

Question: For `C/C=C(\NC(=O)CCC1CCCC1)C(=O)O`, which inhibition is on record?
Answer: 56%

Question: `C/C=C(\NC(=O)C1(C)CC1)C(=O)O` was tested. Which inhibition did it give?
Answer: 16%

Question: `C/C=C(\NC(=O)c1ccc(OC)cc1)C(=O)O` was tested. Which inhibition did it give?
Answer: 0%

Question: `C/C=C(\NC(=O)C1(C)CCCCC1)C(=O)O` was tested. Which inhibition did it give?
Answer: 11%

Question: `C=CCCC(=O)N/C(=C\C)C(=O)O` was tested. Which inhibition did it give?
Answer: 57%

Question: With `C/C=C(\NC(=O)CCCCCCCCCCCCCCCCC)C(=O)O` as the molecule, how does the inhibition read?
Answer: 12%

Question: `C/C=C(\NC(=O)CNC(=O)CC(C)C)C(=O)O` (Isovaleryl-Gly-[Dhb]-OH) was tested. Which inhibition did it give?
Answer: 5%

Question: With `C/C=C(\NC(=O)/C=C/c1ccccc1)C(=O)O` as the molecule, how does the inhibition read?
Answer: 0%

Question: With `C/C=C(\NC(C)=O)C(=O)O` as the molecule, how does the inhibition read?
Answer: 12%

Question: `C/C=C(\NC(=O)CCCC(=O)N(C)C)C(=O)O` was tested. Which inhibition did it give?
Answer: 46%

Question: For `C/C=C(\NC(=O)CCCCC(C)C)C(=O)O`, which inhibition is on record?
Answer: 57%

Question: Which inhibition does the source give for `C/C=C(\NC(=O)CCCCCC)C(=O)O` here?
Answer: 49%

Question: With `C/C=C(\NC(=O)CCC1CCCO1)C(=O)O` (centres undefined) as the molecule, how does the inhibition read?
Answer: 51%

Question: For `C/C=C(\NC(=O)C(C)C)C(=O)O`, which inhibition is on record?
Answer: 31%

Question: Which inhibition does the source give for `CC(C)=C(NC(=O)C1CC1(C)C)C(=O)O` (centres undefined) here?
Answer: 57%

Question: `C/C=C(\NC(=O)C1C(C)(C)C1(C)C)C(=O)O` was tested. Which inhibition did it give?
Answer: 10%

Question: How did the inhibition turn out when `C/C=C(\NC(=O)C(CC)CCCC)C(=O)O` (centres undefined) was run?
Answer: 33%

Biological target: T2, Dipeptidase 1 (Sus scrofa, UniProt P22412)
T2 sequence (P22412 whole entry): T1 sequence (whole entry)
Test: Inhibitory activity against beta-lactamase renal dipeptidase

Question: How did the Ki turn out when `C/C=C(\NC(=O)CCCNC(C)=O)C(=O)O` was run?
Answer: 102 µM
